From ChEMBL document CHEMBL1147644, “Dipeptide nitrile inhibitors of cathepsin K” (Bioorg Med Chem Lett, 2006)

Legend:
[1] = target: Procathepsin L (Homo sapiens, UniProt P07711); test: Inhibition of recombinant human cathepsin L
[2] = target: T1, Cathepsin K (Homo sapiens, UniProt P43235); test: Inhibition of recombinant human cathepsin K
T1 sequence (P43235 whole entry): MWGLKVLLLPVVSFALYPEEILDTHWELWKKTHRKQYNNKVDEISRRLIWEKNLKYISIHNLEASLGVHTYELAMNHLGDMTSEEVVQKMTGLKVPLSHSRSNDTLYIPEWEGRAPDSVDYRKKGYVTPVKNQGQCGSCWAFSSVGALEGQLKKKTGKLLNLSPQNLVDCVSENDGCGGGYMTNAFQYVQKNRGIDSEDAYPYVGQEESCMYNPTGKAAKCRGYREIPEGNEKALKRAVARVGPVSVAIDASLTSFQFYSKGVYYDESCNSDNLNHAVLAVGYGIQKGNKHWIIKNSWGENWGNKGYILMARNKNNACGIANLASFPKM

[3] = target: Cathepsin S (Homo sapiens, UniProt P25774); test: Inhibition of recombinant human cathepsin S
[4] = Volume of distribution in rat; format: ADME, organism-based; details: in vivo, read-out: Vss
Procedure, shortened: (§1)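 Cassette dosing of six compounds to conscious, fed, permanently cannulated rats. IV bolus of 1 mg kg^-1 in N-methyl-2-pyrrolidone/PEG200 (30:70, v/v). Oral dose of 3 mg kg^-1, dissolved or suspended with sonication in 1% tartaric acid plus 1% carboxymethyl cellulose in water. Same animals received both routes, with a 48 h washout between them. Femoral arterial blood sampled over 24 h. Plasma extracted by acetonitrile precipitation and parent drug quantified by HPLC/MS.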

[5] = Terminal half life in rat; format: ADME, organism-based; details: in vivo; procedure, shortened: as §1
[6] = Oral bioavailability in rat; format: ADME, organism-based; details: in vivo; procedure, shortened: as §1
[7] = Clearance in rat; format: ADME, organism-based; details: in vivo; procedure, shortened: as §1
[8] = system: Rattus norvegicus; test: Cmax in rat at 3 mg/kg, po normalized to 1 mg/kg; format: ADME, organism-based; set-up: dose 3 mg/kg, route oral; details: in vivo; procedure, shortened: as §1

Sequence of Cathepsin S (P25774 whole entry): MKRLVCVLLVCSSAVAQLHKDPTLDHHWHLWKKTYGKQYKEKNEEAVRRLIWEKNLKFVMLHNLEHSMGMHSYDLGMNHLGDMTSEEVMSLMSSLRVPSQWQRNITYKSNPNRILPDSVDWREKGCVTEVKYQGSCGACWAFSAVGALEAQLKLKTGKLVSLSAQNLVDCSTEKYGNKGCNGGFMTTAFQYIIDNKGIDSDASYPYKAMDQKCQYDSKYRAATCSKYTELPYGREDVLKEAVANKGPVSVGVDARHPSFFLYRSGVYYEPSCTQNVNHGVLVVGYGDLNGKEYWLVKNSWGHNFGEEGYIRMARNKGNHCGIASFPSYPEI
Sequence of Procathepsin L (P07711 whole entry): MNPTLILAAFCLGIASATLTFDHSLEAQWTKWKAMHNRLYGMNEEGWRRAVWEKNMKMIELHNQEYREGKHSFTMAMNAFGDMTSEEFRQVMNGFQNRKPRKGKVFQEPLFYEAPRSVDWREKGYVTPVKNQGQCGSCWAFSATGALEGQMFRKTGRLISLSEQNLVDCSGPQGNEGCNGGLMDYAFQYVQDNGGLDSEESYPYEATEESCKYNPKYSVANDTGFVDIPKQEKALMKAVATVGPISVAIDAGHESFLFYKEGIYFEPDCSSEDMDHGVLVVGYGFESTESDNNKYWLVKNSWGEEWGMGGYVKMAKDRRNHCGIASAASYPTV

Row | IC50 [1] | IC50 [2] | IC50 [3] | Vd [4] | half-life [5] | bioavailability [6] | clearance [7] | Cmax [8] | Structure (SMILES)
1 | 7700 nM | 120 nM | 2300 nM |  |  |  |  |  | Cc1cccc(C[C@@H](C#N)NC(=O)[C@H](CC(C)C)NC(=O)OCc2ccccc2)c1
2 | 1200 nM | 83 nM | 140 nM |  |  |  |  |  | CC(C)C[C@H](NC(=O)CN1CCC(c2ccccc2)CC1)C(=O)N[C@H](C#N)COCc1ccccc1
3 | 660 nM |  | 240 nM |  |  |  |  |  | Cc1nccn1CC(=O)N[C@@H](CC(C)C)C(=O)N[C@H](C#N)COCc1ccccc1
4 | 8000 nM | 43 nM | > 10000 nM |  |  |  |  |  | CC(C)C[C@H](NC(=O)OCc1ccccc1)C(=O)N[C@H](C#N)Cc1ccc(C(F)(F)F)cc1
5 | 154 nM | < 1 nM | 29 nM |  |  |  |  |  | CC(C)C[C@H](NC(=O)c1cc2ccccc2[nH]1)C(=O)N[C@H](C#N)COCc1ccccc1
6 | 9900 nM | 48 nM | > 10000 nM |  |  |  |  |  | Cc1ccc(C[C@@H](C#N)NC(=O)[C@H](CC(C)C)NC(=O)OCc2ccccc2)cc1
7 | 2800 nM | 240 nM | 900 nM |  |  |  |  |  | CC(C)C[C@H](NC(=O)OCc1ccccc1)C(=O)N[C@H](C#N)COC(C)(C)C
8 | 190 nM | 430 nM | 41 nM |  |  |  |  |  | CC(C)C[C@H](NC(=O)C(C)(C)Nc1ccc(Cl)cc1)C(=O)N[C@H](C#N)COCc1ccccc1
9 | 83 nM | < 1 nM | 47 nM | 7.7 L/kg | 1.4 h | 30.1% | 82 mL/min/kg | 51.1 nM | CC(C)C[C@H](NC(=O)c1cc2ccccc2n1C)C(=O)N[C@H](C#N)COCc1ccccc1
10 | 330 nM | 9 nM | 180 nM | 18 L/kg | 1 h | 3.5% | 320 mL/min/kg | 2.5 nM | CC(C)C[C@H](NC(=O)CN1CCN(c2ccncc2)CC1)C(=O)N[C@H](C#N)COCc1ccccc1
11 | > 10000 nM | > 1000 nM | > 10000 nM |  |  |  |  |  | CC(C)C[C@H](NC(=O)OCc1ccccc1)C(=O)N[C@H](C#N)Cc1ccc(OCc2ccccc2)cc1
12 | < 30 nM | < 1 nM | 52 nM | 13.6 L/kg | 3.1 h | 10.1% | 141 mL/min/kg | 3.5 nM | CC(C)C[C@H](NC(=O)C(C)(C)Oc1ccc(Cl)cc1)C(=O)N[C@H](C#N)COCc1ccccc1
13 | 110 nM | 24 nM | 130 nM | 4.3 L/kg | 0.2 h | 4.6% | 396 mL/min/kg | 11.3 nM | Cc1nc[nH]c1CC(=O)N[C@@H](CC(C)C)C(=O)N[C@H](C#N)COCc1ccccc1
14 | 1700 nM | 9 nM | 969 nM | 4.6 L/kg | 2.2 h | 26.4% | 45 mL/min/kg | 44.3 nM | CC(C)C[C@H](NC(=O)OCc1ccccc1)C(=O)N[C@H](C#N)COCc1ccccc1
15 | 1100 nM | 63 nM | 700 nM |  |  |  |  |  | COc1ccc(C[C@@H](C#N)NC(=O)[C@H](CC(C)C)NC(=O)OCc2ccccc2)cc1
16 | 1400 nM | 398 nM | > 10000 nM |  |  |  |  |  | CC(C)C[C@H](NC(=O)OCc1ccccc1)C(=O)N[C@H](C#N)Cc1ccc(OC(C)(C)C)cc1
